The subject of data set [1] is Human betaherpesvirus 5. In words: Antiviral activity against HCMV Towne infected in human HFF cells assessed as reduction in plaque formation treated with compound following viral infection and incubated for 8 to 10 days by crystal violet staining based assay. Format: functional, organism-based. Particulars: Human betaherpesvirus 5, strain Towne.
The test system of data set [2] is Human betaherpesvirus 5. In words: Antiviral activity against GCV-resistant HCMV Towne infected in human HFF cells assessed as reduction in plaque formation treated with compound following viral infection and incubated for 8 to 10 days by crystal violet staining based assay. In kind it is functional, organism-based. The note with it: Human betaherpesvirus 5, strain Towne.

Data set [3] has as its system Human betaherpesvirus 5. As to the kind of experiment: Antiviral activity against HCMV TB40 infected in human HFF cells assessed as reduction in plaque formation treated with compound following viral infection and incubated for 8 to 10 days by crystal violet staining based assay. Format: functional, organism-based. The note with it: Human betaherpesvirus 5, TB40, HFF.

A further data set concerns HFF. As to the kind of experiment: Cytotoxicity against human HFF cells assessed as reduction in cell viability incubated for 72 hrs or 10 days by MTT assay. Format: cell-based. In outline:
(§1)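 MTT assay on uninfected cells exposed to compound for 72 h or 8–10 days, matching the antiviral assay durations. MTT (5 mg/mL stock in PBS) added, then 2–3 h at 37 °C. Formazan absorbance read at 560 nm.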
Background: Tetrazolium dyes change colour on reduction, which living cells bring about.

The subject of another data set is Human alphaherpesvirus 1. In words: Antiviral activity against HSV 1 infected in African green monkey Vero cells assessed as reduction in plaque formation incubated for 36 hrs by crystal violet staining based assay. Format: functional, organism-based. Particulars: vero. In outline: (§2)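 Plaque reduction in Vero cells: virus adsorbed 60 min, then compound added in a carboxymethylcellulose overlay. Plaques counted after 36 h by crystal violet staining.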

A further data set deals with Human alphaherpesvirus 2. As to the kind of experiment: Antiviral activity against HSV 2 infected in African green monkey Vero cells assessed as reduction in plaque formation incubated for 36 hrs by crystal violet staining based assay. Particulars: vero. Format: functional, organism-based. The method in brief: as §2
The subject of another data set is Human gammaherpesvirus 4. In words: Antiviral activity against EBV infected in human AKATA cells assessed as reduction in IgG-induced lytic virus replication measured at 48 hrs post-lytic induction by qRT-PCR analysis. Format: functional, organism-based. For orientation: Quantitative PCR measures a nucleic acid by following its amplification.
Data set [4] in a line: Antiviral activity against Mouse Cytomegalovirus Smith (ATCC VR-1399) infected in mouse MEF cells assessed as reduction in plaque formation measured after 3 days by crystal violet staining based assay. Particulars: Murid betaherpesvirus 1, ATCC VR-1399, MEF, 72 h; read-out: EC50. Format: functional, cell-based, Murine cytomegalovirus (strain Smith). In outline: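 Plaque reduction with MCMV Smith in mouse embryonic fibroblasts, with compound in a carboxymethylcellulose overlay. Assay ended at 3 days and plaques counted after crystal violet staining.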

Data set [5] has as its system Human betaherpesvirus 5. In words: Antiviral activity against pp28-luciferase expressing HCMV Towne infected in human HFF cells assessed as reduction in viral replication treated with compound at 24 hrs post viral infection at MOI of 1 PFU/cell and measured after 3 days by luciferase reporter gene assay. In kind it is functional, organism-based. Particulars: strain Towne. The method in brief: (§3)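 Time-of-addition in HFFs infected with HCMV Towne (MOI 1). Add-on: compound added at 0, 6, 24 or 48 hpi. Removal: compound added right after infection and washed out after 0, 6, 24 or 48 h. Luciferase read at 72 hpi.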
A general note: Reporter assays use an easily measured gene product as a stand-in for the process of interest.

The subject of data set [6] is Human betaherpesvirus 5. As to the kind of experiment: Antiviral activity against pp28-luciferase expressing HCMV Towne infected in human HFF cells assessed as reduction in viral replication treated with compound immediately after viral infection at MOI of 1 PFU/cell followed by compound washout after 6 hrs and measured after 3 days by luciferase reporter gene assay. Format: functional. The note with it: strain Towne. In outline:
as §3

Data set [7] relates to Human betaherpesvirus 5. In words: Antiviral activity against HCMV Towne infected in human HFF cells assessed as reduction in plaque formation treated with compound following viral infection at MOI of 1 PFU/cell and measured at 10 days post-infection in presence of letermovir by crystal violet staining based assay. Format: functional, organism-based. The note with it: Human betaherpesvirus 5, strain Towne, 240 h.

The subject of data set [8] is Human betaherpesvirus 5. As to the kind of experiment: Antiviral activity against HCMV TB40 infected in human HFF cells assessed as reduction in plaque formation treated with compound following viral infection at MOI of 100 PFU/wells measured at 10 days post-infection in presence of GCV by crystal violet staining based assay. Format: functional, organism-based. The note with it: Human betaherpesvirus 5, TB40, HFF, 240 h. In outline:
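HFFs were infected at about 100 plaques/well and adsorbed for 90 min. They were then overlaid with DMEM containing 0.5% carboxymethylcellulose, 4% FBS and drugs, and incubated at 37 °C. A dose-response of each drug alone gave its EC₅₀. Combinations started at twice each EC₅₀, followed by two-fold serial dilutions. Plaques were counted after crystal violet staining. The Bliss coefficient is observed over expected fold inhibition (>1 synergy, <1 antagonism, =1 additive).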

The next data set relates to MEF. In words: Cytotoxicity against mouse MEF cells assessed as reduction in cell viability at >=10 uM incubated for 72 hrs or 8 to 10 days by MTT assay. In kind it is cell-based. The method in brief:
as §1

Data set [9] deals with Human betaherpesvirus 5. As to the kind of experiment: Antiviral activity against pp28-luciferase harboring UL97 C607Y mutant expressing GCV-resistant HCMV Towne infected in human HFF cells assessed as reduction in viral replication at 0.5 to 3 uM treated with compound following viral infection at MOI of 0.1 PFU/cell and measured at 72 hrs post infection by luciferase reporter gene assay. Format: functional, organism-based. The note with it: strain Towne. In outline: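 HFFs infected with GCV-resistant pp28-luciferase Towne (MOI 0.1), then treated with a compound dilution series. Luciferase, driven by the UL99 late promoter, read in cell lysates at 72 hpi. Data are mean ± SD of triplicates from a single experiment.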

Data set [10] concerns Human betaherpesvirus 5. In words: Antiviral activity against HCMV TB40 infected in human HFF cells assessed as reduction in plaque formation at 0.5 to 3 uM treated with compound following viral infection at […] measured after 8 days by crystal violet staining analysis. In kind it is functional, organism-based. In outline:
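HFFs (2 × 10⁵/well) infected with HCMV TB40 at about 100 plaques/well for 90 min. Inoculum removed, then DMEM with 0.5% CMC, 4% FBS and compound added. Incubated at 37 °C; plaques stained with crystal violet and counted at 8 dpi. Experiment repeated three times; one representative shown.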

The subject of data set [11] is Human betaherpesvirus 5. In words: Inhibition of viral protein expression in HCMV Towne infected in human HFF cells assessed as reduction in IE2 expression at 1 to 10 uM treated with compound following viral infection at MOI of 1 PFU/cell measured at 72 hrs post infection by Western blot analysis. In kind it is functional, organism-based. The note with it: strain Towne. The method in brief:
(§4)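 HFFs infected with HCMV Towne (MOI 1), then treated with compound. Lysates taken at 72 hpi, equal protein loaded on 8–10% Tris-glycine SDS-PAGE and transferred to PVDF. Primary antibodies overnight at 4 °C, HRP secondary, chemiluminescent detection; β-actin as loading control.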

Data set [12] concerns Human betaherpesvirus 5. In words: Inhibition of viral protein expression in HCMV Towne infected in human HFF cells assessed as reduction in IE1 expression at 1 to 10 uM treated with compound following viral infection at MOI of 1 PFU/cell measured at 72 hrs post infection by Western blot analysis. Format: functional, organism-based. Particulars: strain Towne. The method in brief: as §4

Data set [13] concerns Human betaherpesvirus 5. As to the kind of experiment: Antiviral activity against HCMV Towne infected in human HFF cells assessed as reduction in viral DNA replication at 3 uM treated with compound following viral infection at MOI of 0.1 PFU/cell by US17 real time PCR analysis. In kind it is functional, organism-based. The note with it: strain Towne. The method in brief: (§5)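 At set time points supernatants were harvested and cells lysed for DNA. Cell-associated viral DNA and supernatant viral DNA quantified by real-time PCR targeting a 151-bp conserved US17 region.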

Data set [14] deals with Human betaherpesvirus 5. As to the kind of experiment: Antiviral activity against HCMV Towne infected in human HFF cells assessed as reduction in viral DNA yields in the supernatant at 3 uM treated with compound following viral infection at MOI of 0.1 PFU/cell by US17 real time PCR analysis. Particulars: strain Towne. Format: functional, organism-based. In outline: as §5

We go through one molecule from ChEMBL document CHEMBL4354867, “Validation and Characterization of Five Distinct Novel Inhibitors of Human Cytomegalovirus” (J Med Chem, 2020).

Calls of active or inactive are those of the source. No cut-off for these calls is given here.

As to `CC(C)NC(=O)C1CCN(C(=O)c2cc3sccc3n2Cc2ccc(Cl)cc2)CC1`, the EC50 is 4610 nM with Human betaherpesvirus 5 [1]; 1400 nM in the data set with Human betaherpesvirus 5 [2]; 1180 nM in the data set on Human betaherpesvirus 5 [3]; “Not Active” in the data set on Human alphaherpesvirus 1; “Not Active” with Human alphaherpesvirus 2; “Not Active” in the data set on Human gammaherpesvirus 4. The EC50 came out at 1000 nM in data set [4], 3190 nM in the data set with Human betaherpesvirus 5 [7] and 1510 nM in the data set on Human betaherpesvirus 5 [8]. The CC50 in the data set on HFF was more than 200000 nM. Also, the result in the data set with Human betaherpesvirus 5 [5] was inactive. For the same molecule, the result in the data set with Human betaherpesvirus 5 [6], in the data set on Human betaherpesvirus 5 [9], with Human betaherpesvirus 5 [10], in the data set on Human betaherpesvirus 5 [13] and in the data set on Human betaherpesvirus 5 [14] was Active. The Activity entry in the data set with MEF was “Toxic”. Also, the inhibition result in the data set on Human betaherpesvirus 5 [11] and in the data set on Human betaherpesvirus 5 [12] was “Active” throughout.

As a reminder, the EC50 is the concentration at which the effect is half-maximal. Usually CC50 stands for the concentration giving 50% cytotoxicity.
